# From PubChem BioAssay
# This is a sample that favours compounds with a hit; in the whole collection about 3.8% have one here.
# SIRT5 block = inhibitors of human sirtuin-5 desuccinylase; actives 1.1% (n = 330,000); Purified SirT5, succinyl-peptide AMC, trypsin-coupled fluorescence; inhibition, % at 15 µM; Q9NXA8; in the data active = inhibition above about 15%; inconclusive = no clear call, values can overlap the other calls
# Target sequence (Q9NXA8 whole entry, looked up): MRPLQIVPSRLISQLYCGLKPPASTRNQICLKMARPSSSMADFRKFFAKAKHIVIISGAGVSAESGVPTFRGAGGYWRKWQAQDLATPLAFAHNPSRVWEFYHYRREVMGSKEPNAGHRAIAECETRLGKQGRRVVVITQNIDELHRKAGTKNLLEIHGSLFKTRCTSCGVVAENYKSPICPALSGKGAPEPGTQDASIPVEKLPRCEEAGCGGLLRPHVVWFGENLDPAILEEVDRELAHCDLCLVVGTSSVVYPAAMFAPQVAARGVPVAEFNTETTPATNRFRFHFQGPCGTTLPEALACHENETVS
# XiGFP reactiv = activators of X-chromosome reactivation in mouse fibroblasts. activation, % at 7.58 µM. XiGFP mouse fibroblasts, % GFP-positive cells imaging, 3 d; cells co-treated with 5-aza-dC sensitizer; scaled so ellipticine positive control = 100%. actives 0.055% (n = 360,000). AID 743238;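 active = mean normalized replicate activation at least 10% and every replicate at or above 10%; inconclusive = only one of the two criteria met; inactive = mean below 10% and not all replicates reach 10%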;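 note: 0% = median of on-plate neutral control wells and 100% = ellipticine 6 µM median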
#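 assay system = SV40-immortalized XiGFP fibroblast cells, line 68-5-11 | buffer or medium = DMEM plus 5-aza-dC sensitizer | doses = single-point pinned compound dosing | times = 3-day compound exposure, then 15 min fixation at room temperature | benchmarks = positive control ellipticine, 6 µM final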
# ARNT TACC3 PPI = disrupts binding between human ARNT and TACC3; Q9Y6A5; AlphaScreen His-ARNT PAS-B/GST-TACC3 binding, luminescence; TACC3 fragment carries E629A point mutation; inhibition, % at 9.99 µM; actives 0.66% (n = 390,000); AID 623870;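 active = mean inhibition of replicates at least 50% and at least half of replicates each reaching 50%; inconclusive = half or more replicates reach 50% but mean below 50%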;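 note: 0% = complete ARNT plus TACC3 wells and 100% = ARNT alone without TACC3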
# FGF22 binding = binders of recombinant human FGF22 by thermal shift; Q9HCT0; SYPRO orange fluorescence; percent of sucrose octasulfate shift, DMSO zero; activity (Tm shift, normalised), % at 9.99 µM; actives 1.5% (n = 340,000); AID 651658;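 active = mean Tm shift, scaled 0 neutral to 100 positive control, at about 1.3% or above, every replicate too, limit read from the data; inconclusive = no clear call, values can overlap the other calls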
# Target sequence (Q9HCT0 whole entry, looked up): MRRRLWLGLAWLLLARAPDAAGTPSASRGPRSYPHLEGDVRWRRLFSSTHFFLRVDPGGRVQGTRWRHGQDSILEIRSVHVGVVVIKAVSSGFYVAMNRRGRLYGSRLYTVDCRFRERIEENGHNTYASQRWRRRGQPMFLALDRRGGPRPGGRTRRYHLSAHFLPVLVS
# DENV2 CPE = inhibitors of DENV2 cytopathic effect; actives 1.7% (n = 350,000); CPE inhibition, % at 9.99 µM; DENV2-infected cells, cytopathic effect rescue, plate reader; in the data active = CPE inhibition above about 20%, passing the limit was not always enough; inconclusive = no clear call, values can overlap the other calls; tested in BHK-21 cells;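 note: 0% = median of neutral control wells and 100% = median of positive control wells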
# FN deposit inh = fibronectin deposition inhibition. AH1F fibroblasts, Alexa488-fibronectin deposition fluorescence, overnight. actives 0.086% (n = 350,000). inhibition, % at 12.6 µM;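 active = mean inhibition across replicates of 30% or more, regardless of how many single replicates reach that level; inconclusive = mean under 30% yet at least half of replicates reach 30%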;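 note: positive control wells lacked labelled fibronectin entirely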
#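 Assay system: AH1F fibroblasts assembling fluorescent fibronectin matrix; Amount: 10000 AH1F cells per well; Buffer or medium: DMEM, 2% serum; Probe or stimulus: Alexa488-fibronectin, 24 nM final in well; Doses: single compound dose, delivered by pin transfer; Incubation: 1 h adhesion, overnight exposure; Measured by: fluorescence 485/525 nm; Read-out: fibronectin deposition inhibition.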
# Active calls of the source: *; ? = inconclusive; . = no result given.
SMILES,SIRT5 block,XiGFP reactiv,ARNT TACC3 PPI,FGF22 binding,DENV2 CPE,FN deposit inh
C/C=C/c1ccc([C@H]2[C@@H](CO)N3CCCCN(C(=O)Cc4ccncc4)C[C@@H]23)cc1,0.5,0.2,-2.9,0.2,140.0*,.
C=C[C@@H]1C2=CCOC(=O)C2=CO[C@H]1O[C@@H]1O[C@H](CO)[C@@H](O)[C@H](O)[C@H]1O,.,0.6,-0.4,0.1,22.7*,-0.2
O=C(Cc1cccnc1)N1CCCCN2[C@H](CO)[C@@H](c3ccc(/C=C/c4ccccc4)cc3)[C@H]2C1,-1.8,-0.1,13.1,0.0,0.8,.
CNc1ccc2oc(C[C@H]3O[C@@]4(CC[C@H]3C)O[C@H]([C@H](C)C(=O)c3ccc[nH]3)[C@H](C)C[C@H]4C)nc2c1C(=O)O,0.2,-0.1,-3.8,-0.8,43.2*,-0.1
c1ccc(Nc2ccc(Nc3ccccc3)cc2)cc1,.,.,.,-0.1,40.8*,.
C[C@H](CO)N1C[C@H](C)[C@H](CN(C)C(=O)Oc2ccccc2)OCc2ccccc2-c2c(n(C)c3ccccc23)C1=O,6.2,0.1,.,-0.2,-11.6,5.9
COc1ccc(C#Cc2ccc([C@@H]3[C@H](CO)N4CCCCN(C(=O)Cc5cccnc5)C[C@@H]34)cc2)cc1,-1.3,0.1,17.4,-0.1,26.6*,.
Cc1cc(C=O)c(C)n1C(C)C,-0.7,0.0,2.3,43.1*,-2.3,.
COc1ccc(-c2ccc([C@H]3[C@@H](CO)N4CCCCN(C(=O)Cc5ccccc5)C[C@@H]34)cc2)cc1,0.3,-0.1,0.8,0.2,5.2,.
O=C(Cc1ccccc1)N1CCCCN2[C@@H](CO)[C@@H](c3ccc(-c4ccccc4)cc3)[C@@H]2C1,1.4,0.2,10.3,-0.2,-10.1,.
N#Cc1cccc(-c2ccc([C@@H]3[C@H]4CN(C(=O)Cc5ccccc5)CCCCN4[C@H]3CO)cc2)c1,-1.2,0.2,-3.3,-0.2,0.9,.
COc1cccc(-c2ccc([C@H]3[C@@H](CO)N4CCCCN(C(=O)Cc5ccncc5)C[C@@H]34)cc2)c1,2.8,0.1,-0.8,0.4,27.2*,3.8
N#CC1=C(N)Oc2c(c(=O)sc3ccccc23)C1c1ccncc1 (centres undefined),15.8*,0.0,1.7,0.6,3.0,-5.7
CC(=O)N1C[C@@H]2C(c3ccc(Br)cc3)[C@H](C1)N2CC1CC1 (some centres undefined),.,0.2,.,.,.,-10.6
CS(=O)(=O)N1C[C@@H]2C(c3ccc(Br)cc3)[C@H](C1)N2CC1CC1 (some centres undefined),.,0.3,.,.,.,2.6
Cc1c(CCC(=O)N2C[C@H]3C[C@@H](C2)c2cccc(=O)n2C3)c(=O)oc2c(C)c(O)ccc12,-20.3,.,.,-0.1,55.9*,.
CC=Cc1ccc2n(c1=O)C[C@H]1[C@H](CO)[C@@H](C(=O)OC)[C@@H]2N1CC1CCOCC1 (mixture of isomers),0.6,0.0,-2.9,0.3,-5.9,.
COc1ccc(-c2ccc3c(c2)CN(C(=O)NC2CCCCC2)Cc2cnnn2-3)cc1,-1.1,-0.1,.,0.0,24.3*,-3.7
CSCCC(c1nnnn1Cc1ccccc1)N1CCC(n2c(=O)[nH]c3ccccc32)CC1 (centres undefined),-1.2,0.9,.,0.6,14.8,2.6
CCCn1c(C)cc(C=O)c1C,-1.3,0.1,10.4,0.0,3.3,.
O=c1[nH]c2ccccc2n1C1CCN(C(c2cc3ccccc3o2)c2nnnn2-c2ccc3c(c2)OCCO3)CC1 (centres undefined),-3.3,0.0,.,-0.2,-12.1,4.5
O=c1[nH]c2ccccc2n1C1CCN(C(CCc2ccccc2)c2nnnn2Cc2ccccc2)CC1 (centres undefined),-0.5,0.6,.,0.1,-4.1,40.7*
O=c1[nH]c2ccccc2n1C1CCN(C(c2cccc3ccccc23)c2nnnn2-c2ccc3c(c2)OCCO3)CC1 (centres undefined),-2.2,-0.1,.,0.3,24.5*,7.6
CCN1[C@@H]2Cn3c(ccc(-c4cccc(C(=O)N(C)C)c4)c3=O)[C@H]1[C@@H](C(=O)OC)[C@@H]2CO,-1.3,0.4,-3.2,-0.1,-3.1,.
CN(C)CCN(CC1CCCN(Cc2ccccc2F)C1)C(=O)Cc1ccccc1F (centres undefined),-1.7,0.0,-7.2,-0.1,10.3,-7.8
SMILES,SIRT5 block,XiGFP reactiv,ARNT TACC3 PPI,FGF22 binding,DENV2 CPE,FN deposit inh
O=C(Cc1ccccn1)N1CC2(C1)[C@H](c1ccccc1)[C@H](CO)N2Cc1ccccn1,-1.1,0.0,.,0.1,13.0,.
C[C@H](CO)N1C[C@H](C)[C@@H](CN(C)C(=O)Oc2ccccc2)OCc2ccccc2-c2c(n(C)c3ccccc23)C1=O,.,0.2,.,.,.,3.6
O=C([C@H]1N[C@H]2c3cccc(=O)n3C[C@H]2[C@@H]1CO)N1CCCCC1,.,0.2,.,.,.,3.7
C/C=C/c1ccc([C@H]2[C@@H](CO)N3CCCCN(C(=O)Cc4ccncc4)C[C@H]23)cc1,4.8,0.0,3.4,0.2,?,.
COc1ccc(CC(=O)N2C[C@H]3C[C@@H](C2)c2cccc(=O)n2C3)cc1,.,.,-7.6,0.3,27.0*,.
COC(=O)[C@H]1[C@H](CO)[C@H]2Cn3c(ccc(-c4cccc(OC)c4)c3=O)[C@@H]1N2C(=O)c1cnccn1,2.9,0.1,2.8,-0.2,19.2,.
O=C(Cc1cccnc1)N1CCCCN2[C@H](CO)[C@H](c3ccc(/C=C/c4ccccc4)cc3)[C@H]2C1,0.9,0.2,0.9,-0.5,25.4*,.
N#Cc1cccc(-c2ccc([C@@H]3[C@@H](CO)N4CCCCN(C(=O)Cc5ccccc5)C[C@@H]34)cc2)c1,-0.2,0.1,-5.1,-0.1,37.7*,.
COC(=O)[C@@H]1[C@@H](CO)[C@@H]2Cn3c(ccc(-c4ccccc4F)c3=O)[C@H]1N2,-11.2,0.0,1.8,0.2,1.2,.
COc1ccc(CCC(=O)N2C[C@H]3C[C@@H](C2)c2cccc(=O)n2C3)cc1,.,.,0.5,0.0,2.9,.
O=C(NC1CCCCC1)N1Cc2cc(-c3cccc(F)c3)ccc2-n2nncc2C1,3.3,.,.,0.4,3.9,6.7
O=c1ccc2cc(OC3O[C@H](CO)[C@@H](O)[C@H](O)[C@H]3O)c(O)cc2o1 (some centres undefined),-110.5,-0.1,-1.1,-0.1,7.7,-3.8
COc1cccc(-c2ccc([C@H]3[C@H](CO)N4CCCCN(C(=O)Cc5ccncc5)C[C@@H]34)cc2)c1,1.2,0.0,-13.7,0.9,-6.8,9.7
Cc1c(CC(=O)N2C[C@H]3C[C@@H](C2)c2cccc(=O)n2C3)c(=O)oc2c(C)c(O)ccc12,.,.,-4.5,0.3,14.3,.
